Measurements as given in ChEMBL document CHEMBL3526048, “In vitro metabolism of rivoglitazone, a novel peroxisome proliferator-activated receptor γ agonist, in rat, monkey, and human liver microsomes and freshly isolated hepatocytes” (Drug Metab Dispos, 2011).

Tests used:
[1] = molecular target: T1, UDP-glucuronosyltransferase 2B7 (Homo sapiens, UniProt P16662); test: (§1) Activity of human UGT2B7 expressed in microsomes isolated from baculovirus infected insect cell assessed as enzyme-mediated 5-hydroxy-5-(4-((6-methoxy-1-methyl-1H-benzo[d]imidazol-2-yl)methoxy)benzyl)thiazolidine-2,4-dione formation at 20 uM after 4 hrs by radio-HPLC/LC-MS/MS analysis in presence of NADPH-generating system and NADPH-generating system/SAM in presence of UDPGA and UDPGA/SAM; format: ADME
T1 sequence (P16662 whole entry): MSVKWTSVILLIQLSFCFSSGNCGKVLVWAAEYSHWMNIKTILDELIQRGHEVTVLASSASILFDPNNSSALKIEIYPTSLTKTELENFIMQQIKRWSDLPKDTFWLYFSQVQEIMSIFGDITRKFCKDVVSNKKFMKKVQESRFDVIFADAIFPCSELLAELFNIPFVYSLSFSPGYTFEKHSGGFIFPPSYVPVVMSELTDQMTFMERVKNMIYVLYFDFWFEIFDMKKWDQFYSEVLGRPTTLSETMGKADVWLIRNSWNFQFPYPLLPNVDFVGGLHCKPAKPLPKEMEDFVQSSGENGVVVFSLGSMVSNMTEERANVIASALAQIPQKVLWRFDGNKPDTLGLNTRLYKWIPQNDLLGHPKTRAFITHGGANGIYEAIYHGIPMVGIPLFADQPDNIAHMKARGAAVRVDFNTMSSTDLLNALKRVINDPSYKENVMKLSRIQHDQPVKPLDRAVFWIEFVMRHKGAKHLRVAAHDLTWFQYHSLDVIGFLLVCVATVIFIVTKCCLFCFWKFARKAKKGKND

Cytochrome P450 2D6 [2] = molecular target: T2, Cytochrome P450 2D6 (Homo sapiens, UniProt P10635); test: Activity of human CYP2D6 expressed in microsomes isolated from baculovirus infected insect cell assessed as enzyme-mediated (2S,3S,4S,5R,6R)-3,4,5-trihydroxy-6-(5-(4-((6-methoxy-1-methyl-1H-benzo[d]imidazol-2-yl)methoxy)benzyl)-2,4-dioxothiazolidin-3-yl)tetrahydro-2H-pyran-2-carboxylic acid formation at 20 uM after 2 hrs by radio-HPLC/LC-MS/MS analysis in presence of UDPGA and UDPGA/SAM; format: ADME
T2 sequence (P10635 whole entry): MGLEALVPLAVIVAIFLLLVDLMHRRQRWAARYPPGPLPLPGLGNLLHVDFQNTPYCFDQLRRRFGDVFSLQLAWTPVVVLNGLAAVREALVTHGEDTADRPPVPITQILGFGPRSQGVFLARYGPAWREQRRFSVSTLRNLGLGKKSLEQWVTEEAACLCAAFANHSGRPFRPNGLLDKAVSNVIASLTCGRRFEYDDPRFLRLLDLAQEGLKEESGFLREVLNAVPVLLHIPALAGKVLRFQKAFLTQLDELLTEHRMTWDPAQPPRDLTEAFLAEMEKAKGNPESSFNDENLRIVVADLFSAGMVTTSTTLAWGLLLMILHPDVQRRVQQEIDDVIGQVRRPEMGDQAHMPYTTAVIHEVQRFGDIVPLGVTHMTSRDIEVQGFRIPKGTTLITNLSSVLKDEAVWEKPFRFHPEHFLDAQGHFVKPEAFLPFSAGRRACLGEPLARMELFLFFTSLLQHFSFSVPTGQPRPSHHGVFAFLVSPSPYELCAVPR

Cytochrome P450 2D6 [3] = molecular target: T2, Cytochrome P450 2D6; test: as §1, with “human CYP2D6” for “human UGT2B7”, “after 2” for “after 4”, “system/SAM” for “system/SAM in presence of UDPGA and UDPGA/SAM”; format: ADME
[4] = molecular target: T3, UDP-glucuronosyltransferase 1A3 (Homo sapiens, UniProt P35503); test: (§2) Activity of human UGT1A3 expressed in microsomes isolated from baculovirus infected insect cell assessed as enzyme-mediated 3-(4-((6-methoxy-1-methyl-1H-benzo[d]imidazol-2-yl)methoxy)phenyl)-2-(methylsulfonyl)propanamide formation at 20 uM after 4 hrs by radio-HPLC/LC-MS/MS analysis in presence of NADPH-generating system/SAM; format: ADME
T3 sequence (P35503 whole entry): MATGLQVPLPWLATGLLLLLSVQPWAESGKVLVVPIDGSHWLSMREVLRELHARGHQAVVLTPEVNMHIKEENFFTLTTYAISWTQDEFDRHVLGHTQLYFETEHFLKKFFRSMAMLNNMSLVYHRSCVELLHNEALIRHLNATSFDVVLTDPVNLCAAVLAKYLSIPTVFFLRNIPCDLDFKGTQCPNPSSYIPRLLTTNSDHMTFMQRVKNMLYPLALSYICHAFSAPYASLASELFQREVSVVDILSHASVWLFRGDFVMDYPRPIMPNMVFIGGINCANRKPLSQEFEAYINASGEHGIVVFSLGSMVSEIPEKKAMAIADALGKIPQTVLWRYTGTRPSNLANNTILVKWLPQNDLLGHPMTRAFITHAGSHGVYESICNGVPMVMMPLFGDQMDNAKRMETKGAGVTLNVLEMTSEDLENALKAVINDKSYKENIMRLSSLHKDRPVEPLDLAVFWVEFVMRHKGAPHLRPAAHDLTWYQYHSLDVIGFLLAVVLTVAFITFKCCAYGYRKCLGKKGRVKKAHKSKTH

Cytochrome P450 1A2 = molecular target: T4, Cytochrome P450 1A2 (Homo sapiens, UniProt P05177); test: Activity of human CYP1A2 expressed in microsomes isolated from baculovirus infected insect cell assessed as enzyme-mediated 2-mercapto-3-(4-((6-methoxy-1-methyl-1H-benzo[d]imidazol-2-yl)methoxy)phenyl)propanamide formation at 20 uM after 2 hrs by radio-HPLC/LC-MS/MS analysis in presence of NADPH-generating system and NADPH-generating system/SAM; format: ADME
T4 sequence (P05177 whole entry): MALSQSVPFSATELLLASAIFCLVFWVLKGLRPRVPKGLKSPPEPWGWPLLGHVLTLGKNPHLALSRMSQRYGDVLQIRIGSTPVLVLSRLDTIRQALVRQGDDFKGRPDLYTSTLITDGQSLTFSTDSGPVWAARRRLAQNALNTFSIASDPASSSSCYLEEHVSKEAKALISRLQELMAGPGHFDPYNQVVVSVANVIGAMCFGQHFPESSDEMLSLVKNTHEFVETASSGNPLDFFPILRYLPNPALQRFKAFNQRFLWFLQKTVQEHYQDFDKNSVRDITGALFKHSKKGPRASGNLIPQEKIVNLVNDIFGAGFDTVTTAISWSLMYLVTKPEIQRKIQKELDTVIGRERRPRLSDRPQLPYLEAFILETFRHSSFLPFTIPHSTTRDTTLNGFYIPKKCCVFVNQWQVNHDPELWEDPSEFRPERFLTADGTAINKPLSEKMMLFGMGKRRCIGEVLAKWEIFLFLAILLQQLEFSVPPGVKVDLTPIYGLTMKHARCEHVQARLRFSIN
Outline: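 Baculovirus/insect-cell microsomes expressing single human CYPs, 1 mg/ml protein, with 50 mM potassium phosphate (pH 7.4) or 100 mM Tris-HCl (pH 7.5). NADPH-generating system: 2 mM NADP⁺, 20 mM glucose 6-phosphate, 2 units/ml G6PDH, 10 mM MgCl₂. [¹⁴C]rivoglitazone at 20 μM, 2 h at 37°C with shaking. Control used insect-cell control supersomes. Stopped with acetonitrile; supernatant concentrated under nitrogen; metabolites analysed by radio-HPLC, LC-MS and LC-MS/MS.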

Cytochrome P450 3A5 = Cytochrome P450 3A5 (Homo sapiens, UniProt P20815); test: as §2, with “human CYP3A5” for “human UGT1A3”, “after 2” for “after 4”; format: ADME
Chain of Cytochrome P450 3A5 (P20815 whole entry): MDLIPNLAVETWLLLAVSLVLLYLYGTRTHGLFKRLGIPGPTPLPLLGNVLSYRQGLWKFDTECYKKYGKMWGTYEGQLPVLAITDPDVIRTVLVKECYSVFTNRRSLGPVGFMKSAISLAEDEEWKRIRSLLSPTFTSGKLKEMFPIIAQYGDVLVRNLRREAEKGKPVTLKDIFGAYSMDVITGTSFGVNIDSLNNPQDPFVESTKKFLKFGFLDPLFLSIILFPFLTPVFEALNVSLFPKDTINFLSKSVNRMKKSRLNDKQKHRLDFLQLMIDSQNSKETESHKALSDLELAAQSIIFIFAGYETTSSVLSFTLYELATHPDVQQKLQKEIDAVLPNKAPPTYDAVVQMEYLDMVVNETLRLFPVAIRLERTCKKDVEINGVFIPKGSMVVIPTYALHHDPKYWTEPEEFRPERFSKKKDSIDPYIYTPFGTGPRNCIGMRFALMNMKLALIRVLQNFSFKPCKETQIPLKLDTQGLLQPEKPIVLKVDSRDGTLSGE
Outline: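 cDNA-expressed human CYP3A5 in baculovirus-insect-cell microsomes (1 mg/ml protein) was incubated with [¹⁴C]rivoglitazone (20 μM) in 50 mM potassium phosphate (pH 7.4) or 100 mM Tris-HCl (pH 7.5). NADPH-generating system: 2 mM NADP⁺, 20 mM glucose 6-phosphate, 2 units/ml G6PDH, 10 mM MgCl₂. Incubation ran 2 h at 37°C with shaking; insect-cell control supersomes served as control. Acetonitrile stop, supernatant concentrated, then radio-HPLC, LC-MS and LC-MS/MS.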

[5] = Drug metabolism in monkey hepatocytes assessed as formation of 2-mercapto-3-(4-((6-methoxy-1-methyl-1H-benzo[d]imidazol-2-yl)methoxy)phenyl)propanamide at 30 uM after 3 hrs by radio-HPLC/LC-MS/MS analysis in presence of NADPH-generating system and NADPH-generating system/SAM; settings: cynomolgus monkey

Drug metabolism [1]: metabolite_not_detected | Drug metabolism (Cytochrome P450 2D6 [2]): metabolite_not_detected | Drug metabolism (Cytochrome P450 2D6 [3]): metabolite_detected | Drug metabolism [4]: metabolite_not_detected | Drug metabolism (Cytochrome P450 1A2): metabolite_detected | Drug metabolism (Cytochrome P450 3A5): metabolite_not_detected | Drug metabolism [5]: metabolite_not_detected
Structure (SMILES): COc1ccc2nc(COc3ccc(C[14CH]4SC(=O)NC4=O)cc3)n(C)c2c1.Cl (racemic)
